Active and inactive are the calls of the source.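 The calls were made as follows: active = toxic dose over resistance-reversal dose ratio above 10, when the toxic dose is under 15 µM; inactive = the rest.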
Test system: Igrov ABCG2 cells + mitoxantrone, trypan blue viability, 3 d
Assay: ABCG2-mediated chemoresistance reversal and toxicity – Igrov cells, one SAR set, orthogonal assay for ABC transporter inhibitor project, SAR follow-up (AID 2830)
Conditions: for CC50: measured here: toxicity without chemotherapeutic (TD50)
Summary of the method: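 Assay system: Igrove cells with ABCG2. Incubation: 3-day compound exposure alongside mitoxantrone. Measured by: trypan blue counts by microscopy. Doses: test compound concentration range 1–100 µM.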

SMILES	EC50	CC50
N#Cc1ccc(-c2ccc(OCC(=O)NCCc3ccccc3)cc2)cc1	4.73 µM	> 100 µM
Cc1nc2cc(-c3cccc(F)c3)nn2c(N2CCN(C(=O)c3ccco3)CC2)c1C	0.419 µM	> 100 µM
COC(=O)c1ccc(C(C(=O)NC2CCCCC2)N(Cc2ccccc2)C(=O)Cc2cccs2)cc1 (stereo not given)	8.93 µM	> 100 µM
CCOC(=O)c1cccc(NC(=O)c2cnc3ccccc3n2)c1	17.5 µM (inactive)	67.8 µM
Cc1cc(C)c(C#N)c(SCc2c(F)cccc2[N+](=O)[O-])n1	18.3 µM (inactive)	> 100 µM
COc1ccc(-c2nn(-c3ccccc3)cc2/C=C/C(=O)N2CCN(c3ccccn3)CC2)cc1	1.22 µM	> 100 µM
CC1=NN(c2ccc([N+](=O)[O-])cc2)C(=O)/C1=C/N(C)C	54.4 µM (inactive)	78.4 µM
COc1ccc(/C=N/NC(=O)c2cccnc2)cc1CN1CCN(c2ccc(F)cc2)CC1	8.71 µM (inactive)	15.4 µM
CCN(CC)P(=O)(Nc1cccc(C(F)(F)F)c1)c1ccc(N(C)C)cc1NC(=O)c1ccco1 (stereo not given)	2.31 µM (inactive)	19.8 µM
O=[N+]([O-])c1ccccc1-c1nc(-c2ccc(Br)o2)no1	15.6 µM (inactive)	23.2 µM
CCCCn1c(O)c(N=Nc2ccccn2)c2ccccc21	3.73 µM (inactive)	7.62 µM
CNc1nc2cc([N+](=O)[O-])c([N+](=O)[O-])cc2nc1NC	5.77 µM (inactive)	7.32 µM
O=[N+]([O-])c1ccc(Nc2nc(Cl)nc(NCCO)n2)cc1	55.5 µM (inactive)	> 100 µM
CCOC(=O)c1c(NC(=O)CSc2ncccn2)sc2c1CCN(Cc1ccccc1)C2	0.117 µM (inactive)	2.61 µM
CCCCN(C)C1=CC2=CC(=C(C#N)C#N)CCC2CC1 (stereo not given)	5.77 µM	67.8 µM

From PubChem BioAssay AID2830 (NMMLSC, 2010)
